# Assays:
# [1] = Inhibition of wild type Escherichia coli RNA polymerase after 10 mins by rolling circle transcription assay in presence of DNA nanocircle template NC45
# Method in brief: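 Wild-type core enzyme (10 nM final), Ni-NTA purified, with compound at 1.56-100 or 3.12-200 nM, held 10 min at 37 °C in Tris-HCl pH 8.0 buffer with KCl, MgCl2, Triton X-100, DTT and RNase inhibitor. Transcription on 80 nM NC45 circle was started with NTPs (500 µM each). Each compound run in duplicate; IC50 by nonlinear four-parameter logistic regression.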
# [2] = molecular target: DNA-directed RNA polymerase subunit beta (Escherichia coli O127:H6 (strain E2348/69 / EPEC), UniProt B7UPE2, D516V); assay: Inhibition of rifamycin-resistant Escherichia coli RNA polymerase D516V mutant after 10 mins by rolling circle transcription assay in presence of DNA nanocircle template NC45
# Chain of DNA-directed RNA polymerase subunit beta (Escherichia coli O127:H6 (strain E2348/69 / EPEC), UniProt B7UPE2, D516V) (B7UPE2 whole entry D516V): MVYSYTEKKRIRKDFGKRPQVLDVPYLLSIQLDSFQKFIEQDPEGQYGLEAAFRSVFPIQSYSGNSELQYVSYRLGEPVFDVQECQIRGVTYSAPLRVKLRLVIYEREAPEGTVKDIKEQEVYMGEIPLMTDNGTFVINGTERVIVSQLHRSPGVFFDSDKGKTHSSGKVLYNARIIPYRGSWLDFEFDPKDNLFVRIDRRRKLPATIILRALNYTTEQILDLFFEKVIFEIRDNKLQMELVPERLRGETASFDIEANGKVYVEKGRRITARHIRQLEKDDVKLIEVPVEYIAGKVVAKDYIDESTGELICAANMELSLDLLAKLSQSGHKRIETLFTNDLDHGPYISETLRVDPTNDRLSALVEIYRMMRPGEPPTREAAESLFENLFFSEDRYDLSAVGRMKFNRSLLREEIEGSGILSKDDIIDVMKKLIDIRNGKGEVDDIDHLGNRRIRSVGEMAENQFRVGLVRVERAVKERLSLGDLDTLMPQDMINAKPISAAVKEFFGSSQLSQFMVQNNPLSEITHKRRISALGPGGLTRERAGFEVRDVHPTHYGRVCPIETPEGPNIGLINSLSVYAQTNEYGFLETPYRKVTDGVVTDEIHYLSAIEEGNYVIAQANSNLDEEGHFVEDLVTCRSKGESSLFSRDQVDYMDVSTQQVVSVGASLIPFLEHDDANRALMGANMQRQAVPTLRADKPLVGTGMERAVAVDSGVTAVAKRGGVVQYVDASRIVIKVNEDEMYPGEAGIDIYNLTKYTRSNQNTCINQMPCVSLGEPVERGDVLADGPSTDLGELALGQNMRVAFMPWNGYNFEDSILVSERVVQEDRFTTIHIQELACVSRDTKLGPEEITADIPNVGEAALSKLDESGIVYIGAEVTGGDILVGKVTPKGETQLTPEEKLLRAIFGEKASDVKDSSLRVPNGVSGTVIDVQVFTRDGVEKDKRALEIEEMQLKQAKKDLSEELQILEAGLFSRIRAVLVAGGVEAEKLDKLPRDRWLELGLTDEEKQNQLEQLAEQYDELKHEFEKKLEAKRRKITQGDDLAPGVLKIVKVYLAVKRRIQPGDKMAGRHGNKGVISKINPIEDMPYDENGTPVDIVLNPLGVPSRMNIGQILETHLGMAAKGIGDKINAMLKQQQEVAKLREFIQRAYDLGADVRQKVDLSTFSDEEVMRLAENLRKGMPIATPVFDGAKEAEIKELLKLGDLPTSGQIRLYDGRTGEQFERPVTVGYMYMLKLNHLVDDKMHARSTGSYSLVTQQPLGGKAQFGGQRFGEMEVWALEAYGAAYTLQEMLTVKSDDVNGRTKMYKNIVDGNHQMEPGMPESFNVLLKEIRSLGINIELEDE
# [3] = molecular target: DNA-directed RNA polymerase subunit beta (Escherichia coli O127:H6 (strain E2348/69 / EPEC), UniProt B7UPE2, H526Y); assay: Inhibition of rifamycin-resistant Escherichia coli RNA polymerase H526Y mutant after 10 mins by rolling circle transcription assay in presence of DNA nanocircle template NC45
# Chain of DNA-directed RNA polymerase subunit beta (Escherichia coli O127:H6 (strain E2348/69 / EPEC), UniProt B7UPE2, H526Y) (B7UPE2 whole entry H526Y): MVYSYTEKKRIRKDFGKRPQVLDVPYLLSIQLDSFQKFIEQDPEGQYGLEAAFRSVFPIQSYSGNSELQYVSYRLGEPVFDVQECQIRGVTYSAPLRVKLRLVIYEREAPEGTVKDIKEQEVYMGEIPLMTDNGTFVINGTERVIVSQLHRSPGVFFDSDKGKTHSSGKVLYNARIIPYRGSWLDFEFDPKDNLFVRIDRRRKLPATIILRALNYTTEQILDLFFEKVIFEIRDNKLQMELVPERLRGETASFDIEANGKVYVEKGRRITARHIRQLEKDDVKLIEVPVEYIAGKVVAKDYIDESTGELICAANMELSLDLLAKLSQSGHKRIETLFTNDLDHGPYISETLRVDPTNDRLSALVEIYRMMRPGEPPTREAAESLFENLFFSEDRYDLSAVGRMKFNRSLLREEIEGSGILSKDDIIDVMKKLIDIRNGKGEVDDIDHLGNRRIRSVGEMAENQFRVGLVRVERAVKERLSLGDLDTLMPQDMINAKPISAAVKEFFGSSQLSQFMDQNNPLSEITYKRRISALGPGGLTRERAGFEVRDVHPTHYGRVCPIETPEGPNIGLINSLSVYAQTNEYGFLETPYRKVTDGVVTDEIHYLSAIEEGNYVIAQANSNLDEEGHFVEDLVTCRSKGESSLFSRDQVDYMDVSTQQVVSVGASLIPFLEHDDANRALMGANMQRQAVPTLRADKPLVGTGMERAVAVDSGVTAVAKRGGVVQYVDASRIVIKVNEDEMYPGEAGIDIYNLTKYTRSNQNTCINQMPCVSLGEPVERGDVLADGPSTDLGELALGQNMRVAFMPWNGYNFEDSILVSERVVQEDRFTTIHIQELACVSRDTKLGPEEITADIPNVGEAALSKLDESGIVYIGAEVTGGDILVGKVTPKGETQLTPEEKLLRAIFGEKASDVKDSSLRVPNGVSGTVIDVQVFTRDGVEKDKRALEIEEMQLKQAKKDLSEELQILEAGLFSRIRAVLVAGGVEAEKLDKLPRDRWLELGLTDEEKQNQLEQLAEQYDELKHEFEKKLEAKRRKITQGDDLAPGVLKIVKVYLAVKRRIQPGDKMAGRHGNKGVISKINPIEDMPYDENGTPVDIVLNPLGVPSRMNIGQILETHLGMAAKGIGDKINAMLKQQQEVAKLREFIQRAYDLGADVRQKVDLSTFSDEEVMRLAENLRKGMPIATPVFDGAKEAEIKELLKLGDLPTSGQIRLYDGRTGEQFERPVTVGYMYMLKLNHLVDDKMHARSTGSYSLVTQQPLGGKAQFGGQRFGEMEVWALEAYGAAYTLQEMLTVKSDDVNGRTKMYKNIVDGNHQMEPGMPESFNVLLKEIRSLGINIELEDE
# [4] = Inhibition of wild type Mycobacterium tuberculosis RNA polymerase after 10 mins by rolling circle transcription assay in presence of DNA nanocircle template NC45
smiles,measurement,setting,value
CO[C@H]1/C=C/O[C@@]2(C)Oc3c(C)c(O)c4c(=O)c(c5oc6cccc(OCCCCN7CCN(C(=O)Cn8ccnc8)CC7)c6nc-5c4c3C2=O)NC(=O)/C(C)=C\C=C\[C@H](C)[C@H](O)[C@@H](C)[C@@H](O)[C@@H](C)[C@H](OC(C)=O)[C@@H]1C,IC50,[1],0.021 µM
same,IC50,[2],41 µM
same,IC50,[3],1580 µM
CO[C@H]1/C=C/O[C@@]2(C)Oc3c(C)c(O)c4c(=O)c(c5oc6cc(N7CCN(CC(C)C)CC7)cc(O)c6nc-5c4c3C2=O)NC(=O)/C(C)=C\C=C\[C@H](C)[C@H](O)[C@@H](C)[C@@H](O)[C@@H](C)[C@H](OC(C)=O)[C@@H]1C [RIFALAZIL],IC50,[1],< 0.01 µM
same,IC50,[2],204 µM
same,IC50,[3],299 µM
CO[C@H]1/C=C/O[C@@]2(C)Oc3c(C)c(O)c4c(=O)c(c5oc6cccc(OCCCCN7CCN(CCn8ccnc8)CC7)c6nc-5c4c3C2=O)NC(=O)/C(C)=C\C=C\[C@H](C)[C@H](O)[C@@H](C)[C@@H](O)[C@@H](C)[C@H](OC(C)=O)[C@@H]1C,IC50,[1],0.024 µM
same,IC50,[2],2 µM
same,IC50,[3],≥ 2000 µM
CCN(CC)CCOc1cccc2oc3c4c(=O)c5c(O)c(C)c6c(c5c-3nc12)C(=O)[C@@](C)(O/C=C/[C@H](OC)[C@@H](C)[C@@H](OC(C)=O)[C@H](C)[C@H](O)[C@H](C)[C@@H](O)[C@@H](C)/C=C/C=C(/C)C(=O)N4)O6,IC50,[1],0.057 µM
same,IC50,[2],35 µM
same,IC50,[3],1150 µM
CO[C@H]1/C=C/O[C@@]2(C)Oc3c(C)c(O)c4c(O)c(c(/C=N/N5CCN(C)CC5)c(O)c4c3C2=O)NC(=O)/C(C)=C\C=C\[C@H](C)[C@H](O)[C@@H](C)[C@@H](O)[C@@H](C)[C@H](OC(C)=O)[C@@H]1C [RIFAMPIN],IC50,[1],0.012 µM
same,IC50,[2],233 µM
same,IC50,[3],1130 µM
same,IC50,[4],0.017 µM

# Source: ChEMBL document CHEMBL2380284, “X-ray crystal structures of the Escherichia coli RNA polymerase in complex with benzoxazinorifamycins” (J Med Chem, 2013)
